Measurements as given in ChEMBL document CHEMBL2311453, “Tetrahydropyrroloquinolinone type dual inhibitors of aromatase/aldosterone synthase as a novel strategy for breast cancer patients with elevated cardiovascular risks” (J Med Chem, 2013).

Legend:
[1] = molecular target: T1, CYP17 (Homo sapiens, UniProt P05093); assay: Inhibition of human CYP17 expressed in Escherichia coli using progesterone as substrate at 2 uM; settings: probe progesterone
T1 sequence (P05093 whole entry): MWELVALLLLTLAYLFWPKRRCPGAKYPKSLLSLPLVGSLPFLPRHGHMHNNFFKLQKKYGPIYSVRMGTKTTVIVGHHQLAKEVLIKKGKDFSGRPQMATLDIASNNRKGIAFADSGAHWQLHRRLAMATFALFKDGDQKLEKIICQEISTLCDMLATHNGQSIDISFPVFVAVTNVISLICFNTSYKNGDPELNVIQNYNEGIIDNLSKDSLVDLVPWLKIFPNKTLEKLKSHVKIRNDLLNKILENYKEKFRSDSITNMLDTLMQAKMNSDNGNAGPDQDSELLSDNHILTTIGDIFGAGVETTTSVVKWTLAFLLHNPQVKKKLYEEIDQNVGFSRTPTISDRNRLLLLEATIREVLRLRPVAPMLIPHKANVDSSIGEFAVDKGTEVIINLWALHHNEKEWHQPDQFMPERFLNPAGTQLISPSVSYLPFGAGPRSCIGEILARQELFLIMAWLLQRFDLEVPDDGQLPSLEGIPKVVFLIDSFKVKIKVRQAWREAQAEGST
In short: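 Enzyme source was the 90000g sediment of E. coli coexpressing human CYP17 and cytochrome P450 reductase. Progesterone substrate at 25 μM, NADPH cofactor, inhibitor at 2 μM. Percent inhibition is the mean of at least two experiments (SD under 10%).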

[2] = system: V79MZh; assay: Selectivity factor, ratio of IC50 for human CYP11B1 to IC50 for human CYP11B2 expressed in hamster V79MZh cells; format: cell-based
In short: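 SF calculated as IC50(CYP11B1)/IC50(CYP11B2). Both IC50s come from V79MZh hamster fibroblasts expressing the human enzyme, with [1,2-³H]-11-deoxycorticosterone at 100 nM as substrate.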

[3] = molecular target: T2, CYP11B2 (Homo sapiens, UniProt P19099); assay: Inhibition of human CYP11B2 expressed in hamster V79MZh cells using [1,2-3H]-11-deoxy-corticosterone as substrate; format: cell-based; settings: human, hamster V79MZh cells expressing human CYP11B2, probe [1,2-3H]-11-deoxy-corticosterone
T2 sequence (P19099 whole entry): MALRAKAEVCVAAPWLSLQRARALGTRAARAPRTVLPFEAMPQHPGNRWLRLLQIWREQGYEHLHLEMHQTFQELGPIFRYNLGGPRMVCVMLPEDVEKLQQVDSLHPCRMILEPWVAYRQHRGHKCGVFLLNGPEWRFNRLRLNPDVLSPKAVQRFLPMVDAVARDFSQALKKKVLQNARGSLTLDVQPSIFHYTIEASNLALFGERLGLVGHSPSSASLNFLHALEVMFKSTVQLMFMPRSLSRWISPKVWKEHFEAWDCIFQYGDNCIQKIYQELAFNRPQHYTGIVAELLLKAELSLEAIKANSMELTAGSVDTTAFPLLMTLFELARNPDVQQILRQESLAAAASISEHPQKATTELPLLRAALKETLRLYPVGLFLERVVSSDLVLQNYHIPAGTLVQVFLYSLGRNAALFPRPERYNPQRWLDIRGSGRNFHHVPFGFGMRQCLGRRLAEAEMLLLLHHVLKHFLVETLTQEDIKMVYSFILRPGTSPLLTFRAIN
In short: (§1)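 V79MZh hamster fibroblasts stably expressing human CYP11B1 or CYP11B2, incubated with [1,2-³H]-11-deoxycorticosterone (100 nM) and inhibitor at varying concentrations. IC50 taken as mean of at least three experiments (relative SD under 25%).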

[4] = molecular target: T3, CYP11B1 (Homo sapiens, UniProt P15538); assay: Inhibition of human CYP11B1 expressed in hamster V79MZh cells using [1,2-3H]-11-deoxy-corticosterone as substrate; format: cell-based; settings: human, hamster V79MZh cells expressing human CYP11B1, probe [1,2-3H]-11-deoxy-corticosterone; in short: as §1
T3 sequence (P15538 whole entry): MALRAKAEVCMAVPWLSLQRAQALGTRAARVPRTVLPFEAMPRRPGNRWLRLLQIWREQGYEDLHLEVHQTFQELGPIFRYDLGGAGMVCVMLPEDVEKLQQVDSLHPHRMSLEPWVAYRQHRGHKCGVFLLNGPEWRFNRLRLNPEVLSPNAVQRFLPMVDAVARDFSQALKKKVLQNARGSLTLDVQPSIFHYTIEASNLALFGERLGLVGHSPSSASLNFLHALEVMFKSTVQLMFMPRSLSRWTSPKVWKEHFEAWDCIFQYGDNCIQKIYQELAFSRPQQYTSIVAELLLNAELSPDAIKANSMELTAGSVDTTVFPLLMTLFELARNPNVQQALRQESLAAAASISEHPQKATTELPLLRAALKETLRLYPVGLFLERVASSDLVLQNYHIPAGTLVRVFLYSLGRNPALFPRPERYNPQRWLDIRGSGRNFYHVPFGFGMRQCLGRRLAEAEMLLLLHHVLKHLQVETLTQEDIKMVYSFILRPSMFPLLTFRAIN

inhibition at 2 µM [1]: 41% | IC50 [3]: 24 nM | IC50 [4]: 2.2 nM
Structure (SMILES): O=C1CCc2cc(C(C3CC3)n3ccnc3)cc3c2N1CC3 (centres undefined)
Ratio IC50 [2]: 0.1
